In the library only some 2.8% were active in any assay of this set; here they are far more common.
PAFAH1B3 inh = PAFAH1B3 (human) inhibition | 340,000 compounds, 0.28% hits | recombinant PAFAH1B3, FP-rhodamine probe, fluorescence polarization | inhibition, % at 3.39 µM | Q15102;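 active = inhibition above the screen-wide average of all tested compounds plus 3 SD, cut at about 25% in these data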;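 note: 0% = enzyme with DMSO only and 100% = wells lacking PAFAH1B3 protein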
Target sequence (Q15102 whole entry, looked up): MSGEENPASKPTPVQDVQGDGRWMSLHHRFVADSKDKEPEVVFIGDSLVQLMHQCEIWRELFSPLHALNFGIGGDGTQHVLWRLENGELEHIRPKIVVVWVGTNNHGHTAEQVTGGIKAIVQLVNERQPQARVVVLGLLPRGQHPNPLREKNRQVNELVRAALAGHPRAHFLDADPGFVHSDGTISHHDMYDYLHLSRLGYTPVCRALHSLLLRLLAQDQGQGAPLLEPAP
pPAFAH FP inh = pPAFAH (human) enzyme inhibition; Q13093; recombinant pPAFAH, FP-rhodamine probe fluorescence polarization; inhibition, % at 3.39 µM; 330,000 compounds, 1.5% hits; AID 463082;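 active = inhibition above the mean inhibition across the screen plus 3 SD, cut at about 25% in these data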;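 note: inhibitors block binding of the rhodamine activity-based probe so polarization drops; 0% = enzyme with DMSO and 100% = wells lacking pPAFAH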
HTRA1 inhibitor = HTRA1 (human) protease inhibition | 340,000 compounds, 0.5% hits | inhibition, % at 5.96 µM | recombinant HTRA1, FP-rhodamine activity-based probe, fluorescence polarization | Q92743; in the data active = inhibition above about 36%;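 note: 0% = enzyme with DMSO and 100% = wells lacking enzyme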
PAFAH2 FP inh = PAFAH2 (human) inhibition | Q99487 | recombinant PAFAH2, FP-rhodamine activity probe, fluorescence polarization | inhibition, % at 3.39 µM | 340,000 compounds, 0.99% hits | AID 492956;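 active = inhibition above the mean over all tested compounds plus 3 SD, cut at about 30% in these data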;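 note: inhibitors block probe labeling of enzyme so polarization drops; 0% = enzyme with DMSO and 100% = wells lacking PAFAH2 protein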
PAFAH1B2 FP inh = PAFAH1B2 (human) inhibition. recombinant PAFAH1B2, FP-rhodamine activity probe, fluorescence polarization. 340,000 compounds, 1.2% hits. inhibition, % at 3.39 µM;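 active = inhibition above the mean of all tested compounds plus 3 SD, cut at about 24% in these data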;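 note: 0% = enzyme with DMSO and 100% = wells lacking PAFAH1B2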
Target sequence (P68402 whole entry, looked up): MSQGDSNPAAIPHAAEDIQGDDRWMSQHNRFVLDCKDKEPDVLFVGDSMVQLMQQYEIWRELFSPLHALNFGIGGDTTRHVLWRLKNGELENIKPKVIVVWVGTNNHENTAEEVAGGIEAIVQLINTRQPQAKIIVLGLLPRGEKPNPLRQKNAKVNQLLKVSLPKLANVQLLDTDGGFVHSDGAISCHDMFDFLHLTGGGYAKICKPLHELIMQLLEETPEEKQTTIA
mABHD4 FP = inhibits mouse alpha/beta hydrolase domain 4. Q8VD66. purified mABHD4, FP-Rh probe fluorescence polarization. inhibition, % at 8.92 µM. 370,000 compounds, 0.54% hits. AID 720543;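 active = inhibition exceeding the mean over every tested compound plus 3 SD, cut at about 30% in these data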;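 note: 0% = plate median of compound wells and 100% = S159A mutant with DMSO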
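Assay system: mABHD4 protein; medium: HEPES pH 7.0, NaCl, Pluronic buffer; dosing: 8.92 µM, single dose; schedule: 45 min + 60 min at 25 °C; signal: FP readout, ex 525 nm / em 598 nm; read-out: normalized percent inhibition of probe labeling; repeats: single replicate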
* = called active by the depositor; / = not tested or not shown.

SMILES	PAFAH1B3 inh	pPAFAH FP inh	HTRA1 inhibitor	PAFAH2 FP inh	PAFAH1B2 FP inh	mABHD4 FP
Cc1ccc(C(=O)NC2CCCCN(Cc3ccccc3C)C2=O)cc1 (stereo not drawn)	/	/	/	/	/	-1
N#C/C(=C\c1coc2ccc(O)cc2c1=O)C(=O)Nc1nc2ccccc2s1	3	33*	-10	29	8	4
O=C(CCNC(=O)C1CCN(S(=O)(=O)c2ccc(F)cc2)CC1)NCc1ccc(F)cc1	7	4	3	6	27*	7
COc1ccccc1/C=C/C=C1N=C(/C=C/c2ccc(Cl)cc2)OC/1=O	-22	30*	-21	-9	-16	20
COc1ccc(CC(=O)OCC(=O)Nc2cc(S(=O)(=O)N3CCOCC3)ccc2N2CCCC2)cc1	5	21	2	7	4	1
COc1ccc(NC(=O)CSc2nc(C)cc(=O)[nH]2)cc1OC	/	/	/	/	/	-4
Nc1ccc2oc(-c3ccccc3Cl)cc(=O)c2c1O	6	28*	19	4	8	21
CCOC(=O)N1CCC2(CC1)C(C#N)=C(N)Oc1n[nH]c(CSc3ccc(C)cc3)c12	3	6	1	2	27*	3
O=C(COC(=O)c1ccccc1)NCC1CCCO1 (stereo not drawn)	15	2	5	17	0	3
COc1cc(/C=N/N2CCCCC2)cc([N+](=O)[O-])c1O	11	28*	13	6	-1	5
CCN1CC=C2C(C#N)=C(N)C(C#N)(C#N)C(CCc3ccccc3)C2C1 (stereo not drawn)	2	25*	28	2	26*	34*
Nc1cccc(N2C(=O)c3cccc4c(N)ccc(c34)C2=O)c1	9	9	15	0	9	19
Cc1c(OC(C)C(=O)NC(Cc2c[nH]c3ccc(O)cc23)C(=O)O)ccc2c1oc(=O)c1ccccc12 (stereo not drawn)	7	11	10	8	13	11
CCN1C(=O)N/C(=C/c2ccc(C)o2)C1=O	1	0	-1	0	2	4
COc1ccc(CN(CCN2CCOCC2)C(=O)c2cc(F)cc(F)c2)cc1OC	/	/	/	/	/	2
CCCCNC(=O)C1(C(C)=O)CC(C(=O)OCC)=NO1 (stereo not drawn)	/	/	/	/	/	-2
O=S(c1ccccc1)C(c1ccccc1)c1ccccc1 (stereo not drawn)	13	/	-2	4	24*	1
CC1CCC2(CCC(=O)N2CCCOC(=O)Nc2cccc(C(F)(F)F)c2)CC1 (stereo not drawn)	/	/	/	/	/	10
COC(=O)[C@H](C(C)C)N1CCc2nnn(CC3CCCCC3)c2-c2cc(F)ccc2S1(=O)=O	/	/	/	/	/	-3
S=c1[nH]nc(-c2ccccc2Br)n1Cc1ccccc1	2	0	8	2	29*	-2
C[C@H]1CN([C@@H](C)CO)C(=O)c2cc(NS(=O)(=O)c3ccc(F)cc3)ccc2O[C@H]1CN(C)S(=O)(=O)c1cn(C)cn1	7	28*	1	1	7	8
O=C(NCC1COc2ccccc2O1)c1ccc(NC(=O)C(Cl)Cl)cc1 (stereo not drawn)	/	/	/	/	/	-7
COc1ccc(CNC(=O)Cc2c(C(=O)O)[nH]c3ccccc23)cc1	12	-3	5	5	25*	0
O=C(O)c1ncn(Cc2ccc(Br)cc2)c1C(=O)O	8	1	7	9	25*	-4
Cc1ncc(CSc2ccc(Cl)cc2)c(CO)c1O	6	0	0	1	27*	7
SMILES	PAFAH1B3 inh	pPAFAH FP inh	HTRA1 inhibitor	PAFAH2 FP inh	PAFAH1B2 FP inh	mABHD4 FP
COC(=O)[C@]12C[C@H](CC(=O)NCc3ccc(OC)c(OC)c3)C(=O)N(Cc3ccco3)C1=C[C@H](COCc1ccccc1)O[C@@H]2C	/	/	/	/	/	-6
Cc1oc(-c2ccc(F)cc2)cc1-c1nn2c(-c3ccco3)nnc2s1	/	/	/	/	/	18
C/C=C/C(=O)N1CCC(C(=O)NC2CCCc3ccccc32)CC1 (stereo not drawn)	/	/	/	/	/	2
COc1ccc(C)cc1NC(=O)c1ccc(NS(=O)(=O)c2c(C)noc2C)cc1	6	15	6	-5	0	-14
O=C(COc1ccc(Cl)cc1)NC1=NN(c2ccccc2)C(=O)C1	5	6	0	0	68*	18
Cc1sc2nc(COC(=O)CNC(=O)c3ccccc3Cl)[nH]c(=O)c2c1C	/	/	/	/	/	-9
CCOc1ccc(CCNC(=O)CCS(=O)(=O)c2ccc(OC)cc2)cc1OCC	-2	34*	6	0	0	-3
OCCN(Cc1ccccc1)CC(O)COc1ccc(-c2ccccc2)cc1 (stereo not drawn)	0	9	-34	8	2	-3
Cc1noc(C)c1CSCC(=O)Nc1ccccc1N1CCCCC1	2	7	-10	-4	30*	/
Cc1cc(NC(=O)C2(c3ccccc3)CCCC2)no1	5	-4	-5	4	25*	-1
Oc1ccccc1C1Nc2cccc3cccc(c23)N1	23	10	30	25	6	14
CCOC(=O)C1=C(C)NC(=O)NC1c1ccc(N(C)C)cc1 (stereo not drawn)	-4	/	1	-1	-5	3
N#Cc1c(NC(=O)CSc2n[nH]c(N)n2)oc(-c2ccccc2)c1-c1ccccc1	10	12	-15	-3	25*	-20
Cc1ccc(CCNS(=O)(=O)c2ccc3c(c2)NC(=O)C(C)C(=O)N3)cc1 (stereo not drawn)	11	8	6	4	27*	-9
O=S1(=O)c2ccc(N3CC[C@@H](O)C3)cc2O[C@@H]2CCN1C2	/	/	/	/	/	1
CCCCCCCCN1CCS(=O)(=O)N(Cc2ccc(F)cc2)C(C(=O)OC)C1 (stereo not drawn)	/	/	/	/	/	2
O=S(=O)(Nc1cccc(-c2ccc(N3CCCCCC3)nn2)c1)c1cccc(F)c1	-3	27*	-62	5	7	-48
Cn1c(CCN2CCCC2)nc2cc(NS(=O)(=O)c3ccc(Cl)cc3)ccc21	2	10	-5	5	28*	-6
O=C(CN1CCN(S(=O)(=O)c2ccc(Cl)cc2)CC1)NC1CCCC1	6	-3	4	2	29*	0
CC(C)(C)OC(=O)NCc1cc(F)ccc1/C=C/S(=O)(=O)NC1CCCC1	/	/	/	/	/	-11
O=C(CCCCCBr)N1CCC(CC2CC(c3cccc(Br)c3)=NO2)(C(=O)NCC2CCCCC2)CC1 (stereo not drawn)	7	25*	-15	8	2	-5
COc1ccc(NC(=O)c2cc3c(Cl)nc4ccccc4c3s2)cc1OC	8	27*	-4	0	-1	14
CC(C)(C)N1Cc2nnn(Cc3ccccc3)c2-c2cc(N3CCCCC3)ccc2S1(=O)=O	/	/	/	/	/	16
